The list is not random: actives were taken first. Their share in the collection is about 1.8%.
TDP2 inh: blocks human TDP2 phosphodiesterase activity | recombinant TDP2, T5PNP hydrolysis, p-nitrophenol absorbance 415 nm | inhibition, % at 12.8 µM | 370,000 compounds, 0.34% hits | AID 720702;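 active = inhibition above the mean of all tested compounds plus 3 SD, set per campaign, cut at about 25% in these data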;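 also: 0% = DMSO with enzyme and 100% = buffer with substrate but no TDP2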
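test system = human TDP2 enzyme | input = TDP2 enzyme at 120 nM final | medium = 50 mM Tris-HCl pH 7.5 with Mg2+, KCl, DTT, BSA | also added = T5PNP substrate, 5 mM | times = 2 h at 37 °C | technique = epi absorbance | benchmarks = high control without enzyme, low control DMSO plus TDP2 | replication = each compound tested once, singlicate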
MBD2 inh: inhibitors of human MBD2 binding to methylated oligonucleotide; Q9UBB5; TR-FRET; inhibition, % at 4.4 µM; 370,000 compounds, 0.31% hits; in the data active = inhibition above about 13%
LEDGF integ inh: blocks HIV-1 LEDGF/p75-dependent DNA integration; TR-FRET IN-LEDGF/p75 DNA integration, Eu/Cy5; inhibition, % at 3.7 µM; 370,000 compounds, 0.64% hits; AID 743269;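 active = inhibition above the screen-wide mean plus 3 SD, cut at about 13% in these data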;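 also: signal is the Cy5 over europium emission ratio at 671 and 618 nm; 0% = plate median of compound wells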
UHRF1 MBD2 ctr: human UHRF1 methylated DNA binding inhibitors. inhibition, % at 4.4 µM. Q96T88. UHRF1 binding to methylated oligo, TR-FRET. AID 687016. 370,000 compounds, 0.75% hits; in the data active = inhibition above about 21%;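 also: UHRF1 SRA domain binding a hemimethylated CpG hairpin DNA probe; 0% = median of test compound wells and 100% = reference inhibitor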
Target sequence (Q96T88 whole entry, looked up, the tested form may be a part): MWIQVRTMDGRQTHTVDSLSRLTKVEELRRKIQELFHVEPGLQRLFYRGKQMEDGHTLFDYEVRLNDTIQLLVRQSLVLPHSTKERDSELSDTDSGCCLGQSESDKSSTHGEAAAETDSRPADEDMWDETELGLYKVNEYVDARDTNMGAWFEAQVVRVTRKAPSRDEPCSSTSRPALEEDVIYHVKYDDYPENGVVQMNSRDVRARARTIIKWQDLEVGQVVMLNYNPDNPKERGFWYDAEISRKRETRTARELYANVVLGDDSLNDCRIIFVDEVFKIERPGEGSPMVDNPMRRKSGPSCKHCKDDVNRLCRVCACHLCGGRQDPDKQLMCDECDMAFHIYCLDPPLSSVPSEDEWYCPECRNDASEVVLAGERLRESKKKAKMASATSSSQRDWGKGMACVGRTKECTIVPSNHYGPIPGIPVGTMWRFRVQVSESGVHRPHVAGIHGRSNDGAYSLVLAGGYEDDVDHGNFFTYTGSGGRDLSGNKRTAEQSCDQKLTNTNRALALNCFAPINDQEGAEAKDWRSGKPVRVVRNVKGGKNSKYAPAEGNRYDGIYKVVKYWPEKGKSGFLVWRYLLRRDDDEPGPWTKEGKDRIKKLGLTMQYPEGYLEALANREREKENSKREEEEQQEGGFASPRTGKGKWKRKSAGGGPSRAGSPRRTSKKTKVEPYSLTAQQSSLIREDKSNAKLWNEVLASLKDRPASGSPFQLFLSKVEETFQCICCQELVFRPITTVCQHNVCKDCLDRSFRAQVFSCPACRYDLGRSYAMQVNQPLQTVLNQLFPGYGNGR
CASP6 VEID inh: caspase-6 (human) enzyme inhibition. P55212. purified caspase-6, Z-VEID-R110 cleavage fluorescence. inhibition, % at 12.5 µM. 350,000 compounds, 0.53% hits. AID 686996;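 active = mean inhibition across replicates at least about 35%, with every replicate also reaching that limit, limit read from the data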;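 also: 0% = median of neutral control wells and 100% = no fluorescence left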
NSD2 inh: blocks human histone methyltransferase NSD2. inhibition, % at 12.5 µM. AID 743445. NSD2 peptide methylation, AlphaScreen, 120 min. 310,000 compounds, 0.54% hits; in the data active = inhibition above about 50%
The depositor's hits bear a star; / = no result shown.

SMILES	TDP2 inh	MBD2 inh	LEDGF integ inh	UHRF1 MBD2 ctr	CASP6 VEID inh	NSD2 inh
CC1CCN(S(=O)(=O)c2ccc3c(c2)C(Cl)(Cl)C(=O)N3)CC1	18.2	-4.4	-3.7	-3.5	69.1*	40.9
O=C(C[C@@H]1C[C@H]2c3cc(NS(=O)(=O)c4ccccc4)ccc3O[C@H]2[C@H](CO)O1)N1CCCCC1	/	/	/	/	-0.3	/
CC(=O)NC1=C(NC2CCS(=O)(=O)C2)C(=O)c2ccccc2C1=O (centres undefined)	18.7	-12.6	4.7	-5.3	/	69.2*
CCCNC(=O)[C@H]1[C@H](CO)[C@H]2Cn3c(ccc(-c4ccc(OC)cc4)c3=O)[C@@H]1N2CC	/	/	/	/	-2.2	/
Cc1ccc(C)c(N2N=C(C(=O)OCc3nnc(-c4ccccc4Br)o3)CCC2=O)c1	6.7	1.9	0.7	3.4	61.4*	0.2
CC(C)NC(=O)N(C)C[C@@H]1OCCCC[C@@H](C)Oc2ccc(NC(=O)C3CCCCC3)cc2C(=O)N([C@H](C)CO)C[C@@H]1C	/	/	/	/	-1.7	/
Cc1ccc2cccc(OC(=O)/C=C\c3ccccc3)c2n1	2.6	6.3	2.8	26.9*	1.8	-1.5
CC(C)CCC(CCNCc1ccccn1)c1ccc(Cl)cc1 (centres undefined)	-1.5	0.6	15.3*	2.3	10.3	4.4
COc1ccccc1NC(=O)N1CCN(c2ccc3nnc(-c4ccc(F)cc4)n3n2)CC1	-4.1	-6.3	5.1	-12.4	-3.1	/
CO[C@H]1CN(C)C(=O)c2ccc(NC(=O)C3CC3)cc2OC[C@H](C)N(Cc2nccs2)C[C@@H]1C	/	/	/	/	3.6	/
O=C(N/N=C/c1ccoc1)c1cc(O)cc(O)c1	0.3	4.8	8.4	28.5*	74.1*	6.3
Cc1cnc(NC(=O)Cc2ccc(S(=O)(=O)N3CCOCC3)s2)s1	-6.8	3.9	-2.4	3.5	0.7	1.5
Cc1ccc(S(=O)(=O)N2CCCCC2)cc1NC(=O)c1cc(F)c(F)c(F)c1F	5.0	10.5	2.5	22.1*	-1.0	-1.0
CCOC(=O)c1sc(C)c2c(=O)n(Cc3ccc(Cl)cc3)cnc12	7.2	3.7	0.2	2.3	49.9*	-2.9
CCOC(=O)c1ccccc1NC(=O)COC(=O)C1CCN(S(=O)(=O)c2ccccc2C(=O)OC)CC1	-6.7	0.4	-0.6	2.4	59.5*	-2.6
CN1c2ccsc2/C(=N/Nc2ccccc2)CS1(=O)=O	3.0	6.6	-1.1	23.7*	1.9	-4.1
Cc1ccc(C(=O)Nc2ccc(NC(=O)c3ccc(C)o3)cc2)o1	6.0	1.2	-2.5	0.8	0.8	0.9
Cc1ccc(SC2=C(N(C)C)C(=O)c3ccccc3C2=O)cc1	2.3	-13.4	-5.7	-5.2	8.1	92.9*
O=C(C[C@@H]1CC[C@H]2[C@@H](COC[C@H](O)CN2C(=O)c2ccccc2F)O1)NCc1ccc(Cl)cc1	/	/	/	/	-2.2	/
Cn1nc(C(F)(F)F)c(C#N)c1N1CCN(c2ccccn2)CC1	4.1	8.5	-1.4	22.9*	-0.4	-4.6
C[C@H]1CN([C@@H](C)CO)C(=O)c2ccccc2-c2ccccc2CO[C@H]1CN(C)Cc1ccc(F)cc1	/	/	/	/	-0.8	/
NC(=S)NN=Cc1nccc2ccccc12	-5.4	-8.4	1.4	-18.3	1.8	8.2
COc1ccc(S(=O)(=O)N2CCOCC2)cc1NC(=O)CN(C)Cc1c(F)cccc1Cl	-8.1	4.2	3.2	23.9*	-1.5	-1.1
O=C(C[C@@H]1C=C[C@@H](NC(=O)c2ccc(F)cc2)[C@@H](CO)O1)NCCc1ccncc1	/	/	/	/	0.0	/
Cc1cc(C)cc(N(CC(=O)NC(C)C)C(=O)CCC(=O)Nc2ccccn2)c1	-6.3	2.7	1.5	2.0	44.9*	0.0
SMILES	TDP2 inh	MBD2 inh	LEDGF integ inh	UHRF1 MBD2 ctr	CASP6 VEID inh	NSD2 inh
Cc1cc(Br)ccc1SCC(=O)OCC(=O)NCc1ccco1	12.2	5.5	6.5	16.1	48.2*	1.4
Cc1cc(C(=O)c2ccccc2)cc(C)c1O	1.1	-2.9	-2.8	-0.4	1.9	-1.1
CCCNC(=O)C1CCN(S(=O)(=O)c2ccc3nc4c(c(C(=O)O)c3c2)CCCCC4)CC1	-9.7	-4.2	2.8	-1.4	1.8	/
CN(CCC#N)C(=O)COC(=O)c1c2c(nc3ccccc13)/C(=C/c1ccco1)CC2	-12.8	63.6*	78.8*	86.3*	/	-3.0
O=C(C[C@H]1C[C@@H]2c3cc(NC(=O)C4CCC4)ccc3O[C@@H]2[C@H](CO)O1)NCc1ccc(-c2ccccc2)cc1	/	/	/	/	-2.2	/
CN1C(=O)c2cccc(N(C)C)c2C1=O	3.0	-1.7	-2.5	-3.3	-4.0	-0.4
O=C(NCc1ccccc1)c1cccc(OCC(=O)N2CCN(C(=O)c3ccco3)CC2)c1	7.5	8.3	3.1	21.4*	/	10.5
COc1ccc(S(=O)(=O)N(C)C[C@H]2Oc3ccc(NC(=O)CCCCCC(=O)Nc4ccccc4N)cc3C(=O)N([C@@H](C)CO)C[C@@H]2C)cc1	/	/	/	/	1.5	/
C[C@@H]1CN([C@H](C)CO)C(=O)c2cc(NS(=O)(=O)c3cn(C)cn3)ccc2O[C@@H](C)CCCCO[C@@H]1CN(C)C(=O)CCCN(C)C	/	/	/	/	36.1*	/
O=C(N/N=C/c1ccoc1)c1ccccc1O	6.3	-1.1	-2.3	-2.9	49.8*	5.6
Cc1ccc(O)c(-c2[nH]ncc2C(=O)c2ccc(Cl)cc2)c1	0.3	-2.1	-0.1	0.0	1.6	10.4
CCCc1c2c(cc3c(=O)cc(C(=O)OCC)oc13)CCCC2	0.1	4.0	0.0	74.4*	-0.3	-0.2
c1ccc(-c2noc(CN3CCN(c4ccccc4)CC3)n2)cc1	1.9	-0.5	-2.5	-0.3	0.2	/
O=C(COC(=O)c1ccc([N+](=O)[O-])o1)NC1CCCCC1	9.2	-7.4	6.4	-3.5	35.8*	5.4
O=C1CN(C(=O)CSc2nc3cc(Cl)ccc3c(=O)n2Cc2ccccc2)c2ccccc2N1	-6.8	-2.1	-3.0	0.9	-0.1	-0.7
COc1ccccc1CN1CCCC(N2CCN(c3ccccc3OC)CC2)C1 (centres undefined)	15.0	-0.5	-0.5	1.2	-1.0	1.3
CCC1(C)Cc2c(C#N)c(N)n(-c3ccccc3)c(=S)c2CO1 (centres undefined)	1.4	0.7	3.4	0.7	35.6*	10.1
COc1ccc(NC(=O)Nc2ccccc2F)c([N+](=O)[O-])c1	3.9	-7.7	-1.2	-4.1	39.1*	-1.8
C=CCOC(=O)[C@H]1[C@@H]2C(=O)O[C@@H](c3ccccc3)[C@@H](c3ccccc3)N2[C@@H](c2ccc(OCCOC(=O)[C@H]3C[C@H]4C(=O)N[C@@H](CC(C)C)C(=O)N4[C@H]3c3cccc(OCCO)c3)cc2)[C@]12C(=O)Nc1ccccc12	/	/	/	/	1.2	/

Source: PubChem
